Assay [1] is filed under the species Bos taurus. The experiment in a line: Inhibition of calf thymus topoisomerase 1 assessed as relaxation of supercoiled plasmid DNA at 100 uM. A digest of the protocol: (§1)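 Compound was added at 20 or 100 μM and the mix incubated 30 min at 37 °C. Reactions were stopped with SDS/bromophenol blue/glycerol dye, run on 1% agarose in TAE for 1 h, and stained with ethidium bromide.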

The species named for assay [2] is Bos taurus. As to the kind of experiment: Inhibition of calf thymus topoisomerase 1 assessed as relaxation of supercoiled plasmid DNA at 20 uM. A digest of the protocol: as §1
The test system of the next assay is SK-MEL-2. As to the kind of experiment: Cytotoxicity against human SK-MEL-2 cells after 48 hrs by SRB method. Type of assay: functional, cell-based. The note with it: SK-MEL-2, 48 h. A digest of the protocol:
(§2)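 SRB assay following the NCI protocol. Cells were kept in log growth with a medium change 24 h before the assay, then trypsinized and seeded at 5 × 10³ (A549, HCT15), 1 × 10⁴ (SK-MEL-2) or 2 × 10⁴ (SK-OV-3) cells/well. After 24 h preincubation at 37 °C in 5% CO₂, compounds in DMSO were added as six 3-fold dilutions (final DMSO <0.5%) for 48 h. Cells were fixed in cold 10% TCA and stained with 0.4% SRB. Bound dye was dissolved in 10 mM Tris (pH 10.5) and absorbance read at 520 nm. Survival fractions came from regression of viability against concentration.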

The subject of the next assay is A549. The experiment in a line: Cytotoxicity against human A549 cells after 48 hrs by SRB method. Type of assay: functional, cell-based. The note with it: A549, 48 h. A digest of the protocol: as §2
In general terms: The SRB assay estimates cell density from bound dye.

Another assay has as its system SK-OV-3. As to the kind of experiment: Cytotoxicity against human SKOV3 cells after 48 hrs by SRB method. Type of assay: functional, cell-based. Particulars: SK-OV-3, 48 h. In short, it runs like this:
as §2

For another assay, the system named is HCT-15. The experiment in a line: Cytotoxicity against human HCT15 cells after 48 hrs by SRB method. Particulars: HCT-15, 48 h. Type of assay: functional, cell-based. A digest of the protocol:
as §2

The species named for assay [3] is Homo sapiens. As to the kind of experiment: Inhibition of human topoisomerase 2 at 100 uM.
For assay [4], the species on record is Homo sapiens. The experiment in a line: Inhibition of human topoisomerase 2 at 20 uM.

Activity calls are given as the source filed them. The rule behind the calls is not given here.

Consider `c1ccc(-c2cc(-c3ccsc3)cc(-c3cccs3)n2)nc1`, for which the result in the assay filed under Bos taurus [1] and in the assay listed under Bos taurus [2] was Active.

As to `c1cc(-c2cc(-c3ccsc3)cc(-c3ccsc3)n2)ccn1`, the IC50 (usually the midpoint of a concentration-inhibition curve) in the assay with SK-MEL-2 was 9.76 µM; in the assay with A549, 27.8 µM; in the assay on SK-OV-3 it was 9.86 µM; with HCT-15, 2.54 µM.

For `COc1cc([C@@H]2c3cc4c(cc3[C@@H](O[C@@H]3O[C@@H]5CO[C@@H](C)O[C@H]5[C@H](O)[C@H]3O)[C@H]3COC(=O)[C@H]23)OCO4)cc(OC)c1O` [ETOPOSIDE], the half-inhibitory concentration (IC50) is 0.3 µM with SK-MEL-2, 0.32 µM with A549, 1.72 µM with SK-OV-3 and 2.43 µM in the assay on HCT-15.

As for `c1csc(-c2cc(-c3ccsc3)cc(-c3ccncc3)n2)c1`, the outcome in the assay listed under Bos taurus [1] and in the assay listed under Bos taurus [2] was Active.

In the case of `c1csc(-c2cc(-c3ccncc3)nc(-c3cccs3)c2)c1`, the IC50 in the assay on SK-MEL-2 worked out at 3.68 µM; with A549 it was 4.16 µM; with SK-OV-3 it was 5.75 µM; in the assay with HCT-15 it was 1.72 µM.

As to `c1cncc(-c2cc(-c3ccsc3)cc(-c3cccs3)n2)c1`, the IC50 with SK-MEL-2 was determined as 5.61 µM; in the assay on A549, 2.73 µM; in the assay with SK-OV-3 it was 7.49 µM; in the assay on HCT-15, 4.06 µM.

On to `c1cncc(-c2cc(-c3ccncc3)nc(-c3ccco3)c2)c1`, for which the outcome in the assay listed under Bos taurus [1] and in the assay listed under Bos taurus [2] was Active.

With `c1coc(-c2cc(-c3ccsc3)cc(-c3ccncc3)n2)c1`, the result in the assay listed under Homo sapiens [3] and in the assay listed under Homo sapiens [4] was Active.

In the case of `c1cncc(-c2cc(-c3ccco3)cc(-c3cccs3)n2)c1`, the half-maximal inhibitory concentration (IC50) was found to be 1.95 µM in the assay with SK-MEL-2, 14.5 µM in the assay with A549, 5.9 µM with SK-OV-3 and 5.87 µM with HCT-15.

`c1coc(-c2cc(-c3ccoc3)cc(-c3ccncc3)n2)c1`: the outcome in the assay listed under Homo sapiens [3] and in the assay listed under Homo sapiens [4] was Active.

Turning to `c1cc(-c2cc(-c3ccoc3)cc(-c3ccsc3)n2)ccn1`, the result in the assay listed under Homo sapiens [3] and in the assay listed under Homo sapiens [4] was Active.

Consider `c1coc(-c2cc(-c3cccs3)cc(-c3ccncc3)n2)c1`, for which the result in the assay listed under Bos taurus [1] and in the assay listed under Bos taurus [2] was Active.

For the compound `c1csc(-c2cc(-c3ccncc3)nc(-c3ccsc3)c2)c1`, the concentration for half-maximal inhibition (IC50) was found to be 8.94 µM in the assay on SK-MEL-2, 5.69 µM with A549, 14.5 µM in the assay with SK-OV-3 and 3.79 µM in the assay on HCT-15.

As for `c1coc(-c2cc(-c3ccncc3)nc(-c3cccs3)c2)c1`, the half-maximal inhibitory concentration (IC50) in the assay with SK-MEL-2 was 5.43 µM; in the assay on A549, 10.9 µM; in the assay on SK-OV-3, 8.69 µM; with HCT-15, 4.18 µM.

With `c1ccc(-c2cc(-c3ccoc3)cc(-c3ccco3)n2)nc1`, the result in the assay listed under Homo sapiens [3] and in the assay filed under Homo sapiens [4] was Active.

Turning to `c1csc(-c2cc(-c3ccoc3)cc(-c3ccncc3)n2)c1`, the result in the assay filed under Homo sapiens [3] and in the assay filed under Homo sapiens [4] was Active.

Regarding `c1cncc(-c2cc(-c3ccncc3)nc(-c3cccs3)c2)c1`, the outcome in the assay listed under Homo sapiens [3] and in the assay listed under Homo sapiens [4] was Active.

In the case of `c1cc(-c2cc(-c3ccncc3)nc(-c3ccsc3)c2)ccn1`, the result in the assay filed under Homo sapiens [3] and in the assay listed under Homo sapiens [4] was Active.

These data come from ChEMBL document CHEMBL1143676, “2,4,6-Trisubstituted pyridines: Synthesis, topoisomerase I and II inhibitory activity, cytotoxicity, and structure-activity relationship” (Bioorg Med Chem, 2007).
